Measured values: ChEMBL document CHEMBL4689842, “EUbOPEN Chemogenomics Library wave 1” (2021)

Test system: HEK-293T
Assay: Multiplex assay against HEK293T;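 for Population Tubulin-Different-Phenotype (%): share of the cells with healthy nuclei that show this phenotype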
Format: toxicity, cell-based
Conditions: human
Procedure, shortened: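 Imaging took place on a CQ1 microscope at 37°C and 5% CO2 once compound had been added to live cells stained at seeding with Hoechst33342, BioTracker Green Microtubule Cytoskeleton Dye, MitoTracker Red and Annexin V Alexa Fluor 680. CellPathfinder machine-learning gating classed cells as Hoechst high-intensity objects or normal cells, classed normal cells as having healthy, pyknosed or fragmented nuclei, and classed pyknosed cells as mitotic or apoptotic. Tubulin, mitochondrial-mass and membrane-permeability phenotypes are per cents of the healthy-nucleus cells.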

[1] = 12 h, 1 µM, compound concentration 1 uM, replicate 1
[2] = 12 h, 1 µM, compound concentration 1 uM, replicate 2
[3] = 12 h, 10 µM, compound concentration 10 uM, replicate 1
[4] = 12 h, 10 µM, compound concentration 10 uM, replicate 2
[5] = 24 h, 1 µM, compound concentration 1 uM, replicate 1
[6] = 24 h, 1 µM, compound concentration 1 uM, replicate 2
[7] = 24 h, 10 µM, compound concentration 10 uM, replicate 1
[8] = 24 h, 10 µM, compound concentration 10 uM, replicate 2
[9] = 48 h, 1 µM, compound concentration 1 uM, replicate 1
[10] = 48 h, 1 µM, compound concentration 1 uM, replicate 2
[11] = 48 h, 10 µM, compound concentration 10 uM, replicate 1
[12] = 48 h, 10 µM, compound concentration 10 uM, replicate 2

## C[C@]12CC[C@@H]3c4ccc(O)cc4CC[C@H]3[C@@H]1CC[C@@H]2O [ESTRADIOL]
[1]
  Population Apoptotic (%): 40%
  Population Fragmented Nuclei (%): 10%
  Population Healthy Nuclei (%): 45%
  Population Hoechst High Intensity Objects (%): 14%
  Population Membrane Permeable-Phenotype (%): 1%
  Population Mitochondria Different-Phenotype (%): 72%
  Population Mitotic Cells (%): 59%
  Population Normal (%): 85%
  Population Pyknosed Nuclei (%): 44%
  Population Tubulin-Different-Phenotype (%): 41%
[2]
  Population Apoptotic (%): 4%
  Population Fragmented Nuclei (%): 7%
  Population Healthy Nuclei (%): 42%
  Population Hoechst High Intensity Objects (%): 3%
  Population Membrane Permeable-Phenotype (%): 3%
  Population Mitochondria Different-Phenotype (%): 10%
  Population Mitotic Cells (%): 95%
  Population Normal (%): 96%
  Population Pyknosed Nuclei (%): 50%
  Population Tubulin-Different-Phenotype (%): 11%
[3]
  Population Apoptotic (%): 42%
  Population Fragmented Nuclei (%): 11%
  Population Hoechst High Intensity Objects (%): 15%
  Population Membrane Permeable-Phenotype (%): 0%
  Population Mitochondria Different-Phenotype (%): 76%
  Population Mitotic Cells (%): 57%
  Population Normal (%): 84%
  Population Pyknosed Nuclei (%): 52%
  Population Tubulin-Different-Phenotype (%): 29%
[4]
  Population Apoptotic (%): 10%
  Population Fragmented Nuclei (%): 5%
  Population Healthy Nuclei (%): 36%
  Population Hoechst High Intensity Objects (%): 5%
  Population Membrane Permeable-Phenotype (%): 1%
  Population Mitochondria Different-Phenotype (%): 11%
  Population Mitotic Cells (%): 89%
  Population Normal (%): 94%
  Population Pyknosed Nuclei (%): 58%
  Population Tubulin-Different-Phenotype (%): 9%
[5]
  Population Apoptotic (%): 37%
  Population Fragmented Nuclei (%): 12%
  Population Healthy Nuclei (%): 52%
  Population Hoechst High Intensity Objects (%): 16%
  Population Membrane Permeable-Phenotype (%): 1%
  Population Mitochondria Different-Phenotype (%): 45%
  Population Mitotic Cells (%): 62%
  Population Normal (%): 83%
  Population Pyknosed Nuclei (%): 34%
  Population Tubulin-Different-Phenotype (%): 34%
[6]
  Population Apoptotic (%): 6%
  Population Fragmented Nuclei (%): 3%
  Population Healthy Nuclei (%): 64%
  Population Hoechst High Intensity Objects (%): 3%
  Population Membrane Permeable-Phenotype (%): 10%
  Population Mitochondria Different-Phenotype (%): 6%
  Population Mitotic Cells (%): 93%
  Population Normal (%): 96%
  Population Pyknosed Nuclei (%): 31%
  Population Tubulin-Different-Phenotype (%): 21%
[7]
  Population Apoptotic (%): 39%
  Population Fragmented Nuclei (%): 11%
  Population Healthy Nuclei (%): 46%
  Population Hoechst High Intensity Objects (%): 16%
  Population Membrane Permeable-Phenotype (%): 1%
  Population Mitochondria Different-Phenotype (%): 53%
  Population Mitotic Cells (%): 60%
  Population Normal (%): 83%
  Population Pyknosed Nuclei (%): 41%
  Population Tubulin-Different-Phenotype (%): 39%
[8]
  Population Apoptotic (%): 7%
  Population Fragmented Nuclei (%): 5%
  Population Healthy Nuclei (%): 47%
  Population Hoechst High Intensity Objects (%): 5%
  Population Membrane Permeable-Phenotype (%): 8%
  Population Mitochondria Different-Phenotype (%): 12%
  Population Mitotic Cells (%): 92%
  Population Normal (%): 94%
  Population Pyknosed Nuclei (%): 47%
  Population Tubulin-Different-Phenotype (%): 12%
[9]
  Population Apoptotic (%): 42%
  Population Fragmented Nuclei (%): 15%
  Population Healthy Nuclei (%): 61%
  Population Hoechst High Intensity Objects (%): 13%
  Population Membrane Permeable-Phenotype (%): 3%
  Population Mitochondria Different-Phenotype (%): 20%
  Population Mitotic Cells (%): 57%
  Population Normal (%): 86%
  Population Pyknosed Nuclei (%): 23%
  Population Tubulin-Different-Phenotype (%): 25%
[10]
  Population Apoptotic (%): 3%
  Population Fragmented Nuclei (%): 5%
  Population Healthy Nuclei (%): 81%
  Population Hoechst High Intensity Objects (%): 3%
  Population Membrane Permeable-Phenotype (%): 8%
  Population Mitochondria Different-Phenotype (%): 3%
  Population Mitotic Cells (%): 96%
  Population Normal (%): 96%
  Population Pyknosed Nuclei (%): 13%
  Population Tubulin-Different-Phenotype (%): 13%
[11]
  Population Apoptotic (%): 29%
  Population Fragmented Nuclei (%): 16%
  Population Healthy Nuclei (%): 56%
  Population Hoechst High Intensity Objects (%): 11%
  Population Membrane Permeable-Phenotype (%): 1%
  Population Mitochondria Different-Phenotype (%): 30%
  Population Mitotic Cells (%): 70%
  Population Normal (%): 88%
  Population Tubulin-Different-Phenotype (%): 25%
[12]
  Population Apoptotic (%): 11%
  Population Fragmented Nuclei (%): 3%
  Population Healthy Nuclei (%): 69%
  Population Hoechst High Intensity Objects (%): 4%
  Population Membrane Permeable-Phenotype (%): 3%
  Population Mitochondria Different-Phenotype (%): 4%
  Population Mitotic Cells (%): 88%
  Population Normal (%): 95%
  Population Pyknosed Nuclei (%): 26%
  Population Tubulin-Different-Phenotype (%): 10%

## COc1ccc(-c2ccc3ncc4c(c3c2)n(-c2ccc(N3CCNCC3)c(C(F)(F)F)c2)c(=O)n4C)cn1.O=C(O)/C=C\C(=O)O [BGT-226]
[1]
  Population Apoptotic (%): 70%
  Population Fragmented Nuclei (%): 22%
  Population Healthy Nuclei (%): 2%
  Population Hoechst High Intensity Objects (%): 25%
  Population Mitochondria Different-Phenotype (%): 87%
  Population Mitotic Cells (%): 29%
  Population Normal (%): 74%
  Population Pyknosed Nuclei (%): 74%
  Population Tubulin-Different-Phenotype (%): 87%
  Total Cell Count: 358
[2]
  Population Apoptotic (%): 78%
  Population Fragmented Nuclei (%): 8%
  Population Healthy Nuclei (%): 6%
  Population Hoechst High Intensity Objects (%): 10%
  Population Membrane Permeable-Phenotype (%): 0%
  Population Mitochondria Different-Phenotype (%): 100%
  Population Mitotic Cells (%): 21%
  Population Normal (%): 89%
  Population Pyknosed Nuclei (%): 84%
  Population Tubulin-Different-Phenotype (%): 90%
  Total Cell Count: 162
[3]
  Population Apoptotic (%): 72%
  Population Fragmented Nuclei (%): 28%
  Population Healthy Nuclei (%): 0%
  Population Hoechst High Intensity Objects (%): 28%
  Population Membrane Permeable-Phenotype (%): 50%
  Population Mitochondria Different-Phenotype (%): 50%
  Population Mitotic Cells (%): 27%
  Population Normal (%): 71%
  Population Pyknosed Nuclei (%): 70%
  Population Tubulin-Different-Phenotype (%): 100%
  Total Cell Count: 306
[4]
  Population Apoptotic (%): 96%
  Population Fragmented Nuclei (%): 51%
  Population Healthy Nuclei (%): 7%
  Population Hoechst High Intensity Objects (%): 45%
  Population Membrane Permeable-Phenotype (%): 11%
  Population Mitochondria Different-Phenotype (%): 16%
  Population Mitotic Cells (%): 3%
  Population Normal (%): 54%
  Population Pyknosed Nuclei (%): 41%
  Population Tubulin-Different-Phenotype (%): 66%
  Total Cell Count: 454
[5]
  Population Apoptotic (%): 70%
  Population Fragmented Nuclei (%): 27%
  Population Healthy Nuclei (%): 2%
  Population Hoechst High Intensity Objects (%): 20%
  Population Membrane Permeable-Phenotype (%): 12%
  Population Mitochondria Different-Phenotype (%): 75%
  Population Mitotic Cells (%): 29%
  Population Normal (%): 79%
  Population Pyknosed Nuclei (%): 69%
  Population Tubulin-Different-Phenotype (%): 75%
  Total Cell Count: 358
[6]
  Population Apoptotic (%): 84%
  Population Fragmented Nuclei (%): 9%
  Population Healthy Nuclei (%): 9%
  Population Hoechst High Intensity Objects (%): 8%
  Population Membrane Permeable-Phenotype (%): 7%
  Population Mitochondria Different-Phenotype (%): 92%
  Population Mitotic Cells (%): 15%
  Population Normal (%): 91%
  Population Pyknosed Nuclei (%): 81%
  Population Tubulin-Different-Phenotype (%): 92%
  Total Cell Count: 169
[7]
  Population Apoptotic (%): 77%
  Population Fragmented Nuclei (%): 38%
  Population Healthy Nuclei (%): 0%
  Population Hoechst High Intensity Objects (%): 35%
  Population Membrane Permeable-Phenotype (%): 0%
  Population Mitochondria Different-Phenotype (%): 0%
  Population Mitotic Cells (%): 22%
  Population Normal (%): 64%
  Population Pyknosed Nuclei (%): 61%
  Population Tubulin-Different-Phenotype (%): 0%
  Total Cell Count: 317
[8]
  Population Apoptotic (%): 98%
  Population Fragmented Nuclei (%): 48%
  Population Healthy Nuclei (%): 15%
  Population Hoechst High Intensity Objects (%): 46%
  Population Membrane Permeable-Phenotype (%): 25%
  Population Mitochondria Different-Phenotype (%): 28%
  Population Mitotic Cells (%): 1%
  Population Normal (%): 53%
  Population Pyknosed Nuclei (%): 35%
  Population Tubulin-Different-Phenotype (%): 77%
  Total Cell Count: 422
[9]
  Population Apoptotic (%): 74%
  Population Fragmented Nuclei (%): 38%
  Population Healthy Nuclei (%): 1%
  Population Hoechst High Intensity Objects (%): 21%
  Population Membrane Permeable-Phenotype (%): 0%
  Population Mitochondria Different-Phenotype (%): 100%
  Population Mitotic Cells (%): 25%
  Population Normal (%): 78%
  Population Pyknosed Nuclei (%): 60%
  Population Tubulin-Different-Phenotype (%): 100%
  Total Cell Count: 380
[10]
  Population Apoptotic (%): 84%
  Population Fragmented Nuclei (%): 10%
  Population Healthy Nuclei (%): 18%
  Population Hoechst High Intensity Objects (%): 11%
  Population Membrane Permeable-Phenotype (%): 3%
  Population Mitochondria Different-Phenotype (%): 88%
  Population Mitotic Cells (%): 15%
  Population Normal (%): 88%
  Population Pyknosed Nuclei (%): 71%
  Population Tubulin-Different-Phenotype (%): 85%
  Total Cell Count: 166
[11]
  Population Apoptotic (%): 85%
  Population Fragmented Nuclei (%): 45%
  Population Healthy Nuclei (%): 0%
  Population Hoechst High Intensity Objects (%): 42%
  Population Membrane Permeable-Phenotype (%): 0%
  Population Mitochondria Different-Phenotype (%): 0%
  Population Mitotic Cells (%): 14%
  Population Normal (%): 57%
  Population Pyknosed Nuclei (%): 54%
  Population Tubulin-Different-Phenotype (%): 0%
  Total Cell Count: 360
[12]
  Population Apoptotic (%): 98%
  Population Fragmented Nuclei (%): 53%
  Population Healthy Nuclei (%): 22%
  Population Hoechst High Intensity Objects (%): 44%
  Population Membrane Permeable-Phenotype (%): 14%
  Population Mitochondria Different-Phenotype (%): 48%
  Population Mitotic Cells (%): 1%
  Population Normal (%): 55%
  Population Pyknosed Nuclei (%): 24%
  Population Tubulin-Different-Phenotype (%): 75%
  Total Cell Count: 397
